The text below walks through data of ChEMBL document CHEMBL1127561, “Novel spirosuccinimide aldose reductase inhibitors derived from isoquinoline-1,3-diones: 2-[(4-bromo-2-fluorophenyl)methyl]-6- fluorospiro[isoquinoline-4(1H),3'-pyrrolidine]-1,2',3,5'(2H)-tetrone and congeners. 1” (J Med Chem, 1994).

Molecules are shown by their SMILES. Calls of active or inactive are those of the source. The calls are words filed in the database; no cut-off is given here.

Data set [1] has as its system Rattus norvegicus. Kind of data set: Percentage Inhibition of galactitol accumulation in the lens of rats fed with the dose of 1.0 mg/kg/day. Format: functional. The following applies: Lens of camera-type eye. The method in brief: (§1)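 Male Sprague-Dawley rats (70-90 g), six per group, fed 20% galactose chow with compound in the diet for 4 days; glucose-fed controls. After a 3-h fast, lens or sciatic nerve galactitol was measured as nmol/mg wet weight. Percent inhibition vs galactose-fed controls, mean ± SEM; ANOVA with Dunnett's test.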

The subject of data set [2] is Rattus norvegicus. Kind of data set: Percentage Inhibition of galactitol accumulation in the sciatic nerve of rats fed with the dose of 1.0 mg/kg/day. Format: functional. The method in brief:
as §1

Data set [3] in a line: Log P value by using Octanol / pH 7.4 buffer. In kind it is physicochemical. The essentials:
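Partition measured between octanol and pH 7.4 buffer.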

The target of data set [4] is Aldo-keto reductase family 1 member B1 (Bos taurus) (UniProt P16116). Kind of data set: Inhibition of aldose reductase activity in a partially purified bovine lens preparation at 10e-7 M. The essentials:
(§2)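 Partially purified bovine lens aldose reductase (ammonium sulfate fractionation). NADPH oxidation read at 340 nm, 37 °C, in 30 mM sodium phosphate pH 6.2, 0.2 M LiSO4, […], 1% DMSO. Enzyme was preincubated with inhibitor for 5 min, then the reaction was started with 5 mM DL-glyceraldehyde. Duplicates; IC50 from linear regression of log concentration vs percent inhibition.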

Data set [5] concerns Rattus norvegicus. Kind of data set: Percentage Inhibition of galactitol accumulation in the lens of rats fed with the dose of 3.0 mg/kg/day. In kind it is functional. The settings on record: Lens of camera-type eye. The essentials:
as §1

The target of data set [6] is Aldo-keto reductase family 1 member B1 (Bos taurus) (UniProt P16116). Put plainly: Inhibition of aldose reductase activity in a partially purified bovine lens preparation at 4*10e-8 M. The essentials:
as §2

For data set [7], the system named is Rattus norvegicus. Kind of data set: Percentage Inhibition of galactitol accumulation in the sciatic nerve of rats fed with the dose of 3.0 mg/kg/day (values are mean of six animals). In kind it is functional. The essentials: as §1
The test system of data set [8] is Rattus norvegicus. Put plainly: Percentage Inhibition of galactitol accumulation in the sciatic nerve of rats fed with the dose of 25.6 mg/kg/day. Format: functional. The method in brief: as §1
The target of data set [9] is Aldo-keto reductase family 1 member B1 (Bos taurus, UniProt P16116). Put plainly: In vitro inhibition of aldose reductase activity in a partially purified bovine lens preparation.
In data set [10] the test system is Rattus norvegicus. Kind of data set: Percentage Inhibition of galactitol accumulation in the lens of rats fed with the dose of 1.1 mg/kg/day. In kind it is functional. The following applies: Lens of camera-type eye. The method in brief: as §1
Data set [11] has as its system Rattus norvegicus. Kind of data set: Percentage Inhibition of galactitol accumulation in the sciatic nerve of rats fed with the dose of 1.1 mg/kg/day (values are mean of six animals). Format: functional. The essentials: as §1
Data set [12] deals with Rattus norvegicus. Put plainly: Percentage Inhibition of galactitol accumulation in the sciatic nerve of rats fed with the dose of 0.5 mg/kg/day. Format: functional. The essentials:
as §1

Data set [13] is filed under the species Rattus norvegicus. Kind of data set: Dose at which the tissue level of polyol accumulation was reduced by 50% was evaluated for STZ diabetic rat in sciatic nerve. Format: functional. The essentials: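 Male Sprague-Dawley rats (200-250 g, 12 per group) made diabetic with streptozocin 60 mg/kg iv in cold 0.03 M citrate pH 4.5; plasma glucose kept between 300 and 550 mg/dl. Compound was suspended in 2% Tween 80/saline and gavaged daily for 14 days. On day 15, RBC, lens and sciatic nerve polyol was measured. ED50 by nonlinear regression of log dose.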

For data set [14], the system named is Rattus norvegicus. Put plainly: Percentage Inhibition of galactitol accumulation in the lens of rats fed with the dose of 0.8 mg/kg/day; NS=Not significant. Format: functional, organism-based. The settings on record: Lens of camera-type eye. The essentials: as §1
For data set [15], the species on record is Rattus norvegicus. Kind of data set: Dose at which the tissue level of polyol accumulation was reduced by 50% was evaluated for galactosemic rat in lens. In kind it is functional. The settings on record: Lens of camera-type eye. The method in brief:
(§3)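 Male Sprague-Dawley rats (70-90 g, six per group) fed chow with 20% galactose and compound in the diet for 4 or 14 days. After a 3-h fast, lens and sciatic nerve were removed and frozen, and galactitol was quantitated in nmol/mg wet weight. ED50 from nonlinear regression of log dose vs tissue polyol.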

Data set [16] has as its system Rattus norvegicus. Kind of data set: Percentage Inhibition of galactitol accumulation in the sciatic nerve of rats fed with the dose of 0.8 mg/kg/day. In kind it is functional. The essentials: as §1
Data set [17] is filed under the species Rattus norvegicus. Put plainly: Dose at which the tissue level of polyol accumulation was reduced by 50% was evaluated for galactosemic rat in sciatic nerve. Format: functional. The method in brief: as §3
Data set [18] concerns Rattus norvegicus. Put plainly: Percentage Inhibition of galactitol accumulation in the sciatic nerve of rats fed with the dose of 1.1 mg/kg/day. Format: functional. The essentials: as §1
In data set [19] the test system is Rattus norvegicus. Kind of data set: Percentage Inhibition of galactitol accumulation in the lens of rats fed with the dose of 1.0 mg/kg/day; NS=Not significant. Format: functional, organism-based. The following applies: Lens of camera-type eye. The method in brief: as §1
For data set [20], the system named is Rattus norvegicus. Kind of data set: Percentage Inhibition of galactitol accumulation in the lens of rats fed with the dose of 3.0 mg/kg/day; NS=Not significant. Format: functional, organism-based. The settings on record: Lens of camera-type eye. The essentials: as §1
Data set [21] relates to Rattus norvegicus. Put plainly: Percentage Inhibition of galactitol accumulation in the sciatic nerve of rats fed with the dose of 3.0 mg/kg/day. Format: functional. The method in brief:
as §1

In data set [22] the test system is Rattus norvegicus. Kind of data set: Percentage Inhibition of galactitol accumulation in the sciatic nerve of rats fed with the dose of 1.0 mg/kg/day (values are mean of six animals). Format: functional. The method in brief: as §1

One may read the inhibition in vivo as the drop in the measured response relative to a control, in per cent. A lower inhibition in vivo goes with little suppression. Usually logD stands for the decadic logarithm of the distribution of all forms, ionised or not, between an organic phase and buffer at a given pH. Low values mean lower lipophilicity, high ones higher lipophilicity. By inhibition is commonly meant the share of the control response that was lost under treatment. As to `CN1C(=O)c2ccccc2C2(CC(=O)NC2=O)C1=O` (stereo not drawn), the inhibition in vivo at 1 mg/kg/day stood at 15% in [1] and 37% in [2]. Further, the logD in data set [3] was 0.24. Also, the figures for the inhibition in data set [4] and in data set [6] were 63% and 38%, respectively. For the same compound, the inhibition in vivo at 3 mg/kg/day in data set [5] was 43%; in data set [7], 66%.

By IC50 is commonly meant the concentration needed to halve the response being measured. Higher therefore signals weaker potency in that assay. In data set [8], `COc1ccc2c(c1)C(=O)N(Cc1ccc(Br)cc1F)C(=O)C21CC(=O)NC1=O` (stereo not drawn) showed an inhibition in vivo at 25.6 mg/kg/day of 88%. Further, it took 37 nM to reach half-maximal inhibition in data set [9] (IC50).

`O=C1CC2(C(=O)N1)C(=O)N(Cc1nc3cc(C(F)(F)F)ccc3s1)C(=O)c1ccccc12` (stereo not drawn) registered a logD in data set [3] of 3.17. The compound further displayed an IC50 in data set [9] of 22 nM. Besides, the inhibition in vivo at 1.1 mg/kg/day in [10] came to 22%; in data set [11], 100%. The same compound came in with an inhibition in vivo at 0.5 mg/kg/day in [12] of 49%.

Usually ED50 stands for the midpoint of the dose-response relation. Higher therefore signals weaker potency. As for `O=C1CC2(C(=O)N1)C(=O)N(Cc1ccc(Br)cc1F)C(=O)c1ccccc12` (stereo not drawn), the ED50 in [13] is 0.07 mg/kg/day; in data set [15], about 10 mg/kg/day; in [17] it was 0.3 mg/kg/day. In [3], this compound showed a logD of 2.74. In [12], this compound gave an inhibition in vivo at 0.5 mg/kg/day of 82%. The inhibition result in [14] was “inactive”. The same compound displayed an inhibition in vivo at 0.8 mg/kg/day in data set [16] of 88%.

As to `O=C1CC2(C(=O)N1)C(=O)N(Cc1ccc(Cl)c(Cl)c1)C(=O)c1ccccc12` (stereo not drawn), the inhibition in vivo at 1.1 mg/kg/day in data set [18] was 64%. Besides, the inhibition result in data set [19] and in data set [20] was “inactive” each time. Besides, in [3], the logD came out at 3.09. In addition, in data set [9], the IC50 is 22 nM. The same compound showed an inhibition in vivo at 3 mg/kg/day in data set [21] of 76%. In data set [22], this compound gave an inhibition in vivo at 1 mg/kg/day of 64%.
